# Bioassay records: PubChem, several laboratories
# M1 antagonist: blocks the rat M1 muscarinic receptor response to acetylcholine | P08482 | CHO-M1 cells, Fluo-4 calcium, ACh EC80 antagonist mode; active compounds read low | B-score at 10 µM | 64,000 tested, 3.4% active | AID 628;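 active means calcium fluorescence response, raw or row-and-column corrected B-score, differing from the plate sample mean either way at a set confidence level, mostly lower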
# mHtt clearance: mutant huntingtin protein clearance; HeLa Exon1htt(103Q)mCFP, aggregate imaging; zero = plate's median compound well; inhibition, % at 1.5 µM; 47,000 tested, 0.42% active;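 active means inhibition of aggregate fluorescence above about 70%, also judged a hit by eye on the cell image, limit read from the data, passing the limit was not always enough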;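 further: cells exposed to compound for three days before fixation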
# M1 agonist: agonists of M1 muscarinic receptor. CHO-M1 cells, Fluo-4 calcium fluorescence, agonist mode; active compounds read high. B-score at 10 µM. 64,000 tested, 3% active. AID 626;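 active means fluorescence rise, raw or as B-score row- and column-corrected plate score, outside the 99.7% band of its plate's samples, either direction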
# RORA act: activates the human nuclear receptor RORA; P35398; CHO-K1 Gal4-RORA LBD luciferase reporter, luminescence; percent increase over mock-subtracted basal signal; activation, % at 10 µM; 65,000 tested, 1.5% active; AID 560;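 active means activation above the mean of all tested compounds plus 3 SD, cut at about 49% in these data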;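 further: 0% = DMSO-treated RORA cells and 100% = added signal equal to DMSO minus mock-transfected cells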
# SF-1 act: activators of human nuclear receptor SF-1; 65,000 tested, 1.9% active; CHO-K1 Gal4-SF-1 LBD luciferase reporter; % increase over DMSO SF-1-specific signal; activation, % at 10 µM; AID 522;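 active means activation above the mean activation of all tested compounds plus 3 SD, cut at about 50% in these data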
#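 Material: Transient Gal4-SF-1 LBD reporter, CHO-K1 | Input: 4,000 cells/well | Dosing: One dose, 10 µM compound, 1% DMSO | Incubation: 20 h compound treatment, 37 °C | Detection: SteadyLite luciferase luminescence | Evaluation: Percent activation relative to DMSO median and mock-transfected background | Benchmarks: DMSO-treated SF-1-transfected cells as negative, DMSO-treated mock-transfected cells lacking SF-1 as background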
# D1 mod: allosterically modulates the human D1 dopamine receptor. B-score at 10 µM. HEK293 D1, CRE-luciferase, dopamine EC30 potentiation; actives deviate in either direction. 58,000 tested, 5.9% active. P21728;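 active means luminescence count or its row- and column-corrected plate score outside the 99.7% band of the plate's sample wells, on either side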
# Target sequence (P21728 whole entry, looked up): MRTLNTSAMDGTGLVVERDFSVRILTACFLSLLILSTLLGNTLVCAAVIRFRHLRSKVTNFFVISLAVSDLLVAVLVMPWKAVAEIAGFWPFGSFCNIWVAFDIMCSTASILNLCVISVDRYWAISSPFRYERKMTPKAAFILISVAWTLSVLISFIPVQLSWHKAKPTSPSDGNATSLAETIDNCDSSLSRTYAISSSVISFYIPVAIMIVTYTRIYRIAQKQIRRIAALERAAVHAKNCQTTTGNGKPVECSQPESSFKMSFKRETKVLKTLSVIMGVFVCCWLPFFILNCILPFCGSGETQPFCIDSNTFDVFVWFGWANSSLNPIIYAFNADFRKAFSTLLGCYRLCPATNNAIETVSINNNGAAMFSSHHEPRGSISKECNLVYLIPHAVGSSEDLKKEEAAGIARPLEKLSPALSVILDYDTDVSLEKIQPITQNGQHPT
# M1 antag confirm: M1 muscarinic receptor (rat) antagonism, confirmed. shares compounds with M1 antagonist. calcium response (max-min fluorescence) at 10 µM. 1,700 tested, 43% active. AID 677. CHO-M1 cells, Fluo-4 calcium, ACh EC80 antagonism; active compounds read low;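 active means calcium response below the same-plate mean of wells given acetylcholine alone at its 80%-effect dose, minus 3 SD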;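 further: raw fluorescence intensity difference in arbitrary instrument units and not normalized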
# mGluR4 antag: mGluR4 (human) activity, M1 antagonist secondary assay; AID 678; shares compounds with M1 antagonist; CHO-mGluR4 calcium flux, Fluo-4 fluorescence, glutamate EC80; active compounds read low; fluorescence response (max-min) at 10 µM; 1,700 tested, 0.9% active;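 active means fluorescence response below the plate's average for near-maximal glutamate wells, less 3 SD of those wells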;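 further: raw unnormalized fluorescence span taken in the window right after glutamate addition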
# An asterisk follows results filed as active; ? = inconclusive; . = no result shown. This is a sample that favours compounds with a hit; in the whole collection about 11% have one here.
SMILES,M1 antagonist,mHtt clearance,M1 agonist,RORA act,SF-1 act,D1 mod,M1 antag confirm,mGluR4 antag
CCOC(=O)c1ccc2c(c1)nc(C1CCN(S(=O)(=O)c3cccs3)CC1)n2CC,-2.9*,-31,1.8,-10,-17,-0.2,474*,210
CCCCn1c(C(C)NC(=O)c2cccs2)nc2ccccc21 (stereo unspecified),-2.6*,.,0.29,-6,8,-0.19,610,161
O=C(Nc1cccc2c1CCCC2)c1ccncc1,.,8,.,.,.,.,.,.
CC(C)Cc1cc(C(=O)Nc2sc3c(c2C#N)CCCC3)no1,-0.26,.,-1.1,41,15,0.035,.,.
COc1ccc(C2=NOC(C(=O)N3CCOCC3)C2)cc1OC (stereo unspecified),-0.39,.,1.2,2,28,1.4,.,.
COc1ccc(N2C(=O)C3CCCN3C2c2cc(OC)c(OC)c(OC)c2)cc1 (stereo unspecified),-2.1*,-13,0.21,0,6,-0.35,645,216
O=C(Nc1ccc(Cl)cc1)N1CCN(c2ccc3nnc(-c4ccc(F)cc4)n3n2)CC1,-4.4*,.,0.73,-8,8,0.56,386*,258
Cc1ccccc1C(=O)N1CCC(C(=O)Nc2ccc(F)cc2)CC1,-4.3*,-14,0.19,9,3,0.37,502,184
O=C1C2C3C=CC(C3=C(c3ccccc3)c3ccccc3)C2C(=O)N1Cc1ccccc1 (stereo unspecified),.,-60,.,.,.,.,.,.
CN1CCc2c(c3ccccc3n2Cc2ccccc2)C1,-3.9*,45,-0.61,10,-34,.,231*,251
CC1CCN(C(=O)Cn2cc3c(n2)CCCC3)CC1,0.47,19,-0.16,18,12,0.13,.,.
O=C(Cn1nc(C(F)(F)F)c2c1CCCC2)NCc1ccco1,-1.4,.,-0.032,7,2,0.49,.,.
Cc1cc(NC(=O)c2ccccc2F)n(-c2nc3ccccc3[nH]2)n1,-0.14,-27,-0.23,22,-9,3.9,.,.
Cc1cc(C(=O)OCC(=O)Nc2cc(C)on2)c2ccccc2n1,-6.1*,.,-0.61,6,0,0.75,656,228
O=C(COc1ccc2c(c1)CCC2)N1CCc2ccccc21,0.17,.,0.31,38,47,-1.1,.,.
COc1cccc2cc(C(=O)N3CCN(C45CC6CC(CC(C6)C4)C5)CC3)c(=O)oc12,-1.8*,1,0.5,16,17,-0.11,412*,201
Cc1ccc(C)c(OCCOCCN2CC(C)OC(C)C2)c1C (stereo unspecified),.,-101,.,.,.,.,.,.
COc1ccccc1-c1c(C)nn2c(N3CCCCCC3)cc(C)nc12,-2.5*,.,-0.44,19,10,-1.8,624,207
CC(C)=CCC/C(C)=C/CCC(C)NCCN1CCNCC1 (stereo unspecified),-6.6*,.,-0.08,7,15,-0.38,390*,262
O=C(CN1CCCC1)N1c2ccccc2Sc2ccccc21,-19*,-22,0.12,-10,3,-0.74,666,218
CCCCOC(=O)c1ccc(OC(=O)c2cccnc2)cc1,-5.1*,9,-0.09,34,21,0.65,620,266
O=C(Nc1ccc2snnc2c1)N1CCOCC1,-2.4*,-85,-1.4,9,10,.,599,208
CCC1Oc2ccc(C)cc2N(CC(=O)NCC2COc3ccccc3O2)C1=O (stereo unspecified),.,26,.,.,.,.,.,.
CCc1c(C(=O)N/N=C/c2ccc(C)o2)csc1C,.,-33,.,.,.,.,.,.
O=C(c1cnn2ccccc12)N(Cc1ccco1)C1CCCC1,-4.6*,.,-0.077,-15,-4,0.36,396*,243
SMILES,M1 antagonist,mHtt clearance,M1 agonist,RORA act,SF-1 act,D1 mod,M1 antag confirm,mGluR4 antag
CCOc1ccccc1C1C(C#N)=C(SCC(=O)OC)NC(=O)C1C(=O)OC (stereo unspecified),-2.8*,.,0.11,0,-7,0.28,559,201
COc1ccccc1/C=c1\sc2nc(-c3ccncc3)nn2c1=O,0.48,.,-0.063,-7,8,-0.17,.,.
CCOC(=O)N1CCC(NS(=O)(=O)c2ccc3c(c2)C(C)(C)C(=O)N3C)CC1,-17*,.,0.46,-21,-6,-0.23,579,240
Cc1c(C(=O)OCC(=O)c2c(N)n(CC(C)C)c(=O)n(C)c2=O)oc2ccccc12,.,-58,.,-23,-18,.,.,.
Cc1cc(C)c(NC(=O)NC(=O)c2ccc(F)cc2)c(C)n1,-0.28,.,-0.8,-3,1,0.22,.,.
COc1ccccc1Nc1nc2ccccc2n1C,-4.4*,?,0.062,15,35,-2.6,489,209
CN(C(=O)c1cc2n(n1)C(C(F)(F)F)CC(c1ccco1)N2)c1ccccc1 (stereo unspecified),-2.9*,.,1.1,-15,-2,1.2,662,230
CN1CCN(CCCNC(=O)c2cc3c(=O)n(C)c4ccccc4c3s2)CC1,-2.8*,-10,0.05,-3,-2,-1.1,434,196
CCOCCCNC(=O)c1ccc2c(c1)OCO2,0.021,-7,0.12,6,28,-0.51,.,.
O=C1CN(C(=O)CN2CCCC2)C(c2ccccc2)c2cc(Br)ccc2N1 (stereo unspecified),-2.8*,21,-0.25,-4,8,-0.68,473,305
COC(=O)c1ccccc1NC(=O)CN1CCN(C23CC4CC(CC(C4)C2)C3)CC1,-11*,.,-0.04,18,-3,-0.43,393*,229
Cc1nn2c(-c3cccc(NC(=O)CSc4nc5ccccc5o4)c3)nnc2c2ccccc12,-0.95,.,0.85,20,40,0.035,.,.
Cc1ccc(C(C)C)c(OCc2nc(-c3nonc3N)no2)c1,-2.4*,14,-1.8,37,37,.,566,256
O=C(NCCSCc1ccco1)Nc1cccc(Cl)c1,-0.33,-36,0.014,13,11,0.088,.,.
Cc1ccc(Cn2c(C(=O)NCCCN3CCOCC3)cc3sccc32)cc1,-3.2*,.,-0.57,10,12,-0.34,510*,267
